Test results from ChEMBL document CHEMBL1221386, “Synthesis and pharmacological evaluation of 3-aryl-3-azolylpropan-1-amines as selective triple serotonin/norepinephrine/dopamine reuptake inhibitors” (Bioorg Med Chem Lett, 2010).

Columns and labels:
[1] = Oral bioavailability in rat at 10 mg/kg; assay type: ADME, organism-based; conditions: in vivo
Cytochrome P450 2C19 = Cytochrome P450 2C19 (Homo sapiens, UniProt P33261); experiment: Inhibition of CYP2C19; assay type: ADME
Mus musculus [2] = experiment: Antidepressant activity in mouse assessed as change in locomotion at 90 mg/kg, po; assay type: functional
Mus musculus [3] = experiment: Antidepressant activity in mouse assessed as change in locomotion at 30 mg/kg, po; assay type: functional
[4] = molecular target: T1, Sodium-dependent serotonin transporter (Homo sapiens, UniProt P31645); experiment: Inhibition of serotonin reuptake at human SERT expressed in HEK293 cells; assay type: cell-based
Target sequence in this assay (P31645 whole entry): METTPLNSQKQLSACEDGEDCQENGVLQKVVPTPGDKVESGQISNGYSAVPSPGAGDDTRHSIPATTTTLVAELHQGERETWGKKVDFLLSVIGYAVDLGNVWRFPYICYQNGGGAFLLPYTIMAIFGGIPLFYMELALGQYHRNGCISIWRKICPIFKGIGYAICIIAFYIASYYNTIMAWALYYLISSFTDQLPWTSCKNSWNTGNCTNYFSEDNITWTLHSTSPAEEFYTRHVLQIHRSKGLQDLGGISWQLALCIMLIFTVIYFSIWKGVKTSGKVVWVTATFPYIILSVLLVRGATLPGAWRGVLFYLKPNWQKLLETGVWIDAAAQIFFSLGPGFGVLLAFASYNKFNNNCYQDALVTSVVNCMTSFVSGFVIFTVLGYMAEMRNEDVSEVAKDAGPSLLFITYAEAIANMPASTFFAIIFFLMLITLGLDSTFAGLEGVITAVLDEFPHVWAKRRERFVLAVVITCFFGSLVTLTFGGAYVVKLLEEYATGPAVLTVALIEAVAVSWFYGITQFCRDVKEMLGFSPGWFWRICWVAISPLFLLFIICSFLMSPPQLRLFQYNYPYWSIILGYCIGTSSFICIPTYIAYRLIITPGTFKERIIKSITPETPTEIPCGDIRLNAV

Cytochrome P450 2C9 = Cytochrome P450 2C9 (Homo sapiens, UniProt P11712); experiment: Inhibition of CYP2C9; assay type: ADME
[5] = molecular target: T1, Sodium-dependent serotonin transporter; experiment: Inhibition of serotonin reuptake at human SERT expressed in HEK293 cells at 100 nM
Target sequence in this assay (P31645 whole entry, looked up): as the sequence (P31645 whole entry) above

[6] = molecular target: Histamine H1 receptor (Homo sapiens) (UniProt P35367); experiment: Inhibition of histamine H1 receptor at 10 uM
Histamine H1 receptor (Homo sapiens), sequence (P35367 whole entry): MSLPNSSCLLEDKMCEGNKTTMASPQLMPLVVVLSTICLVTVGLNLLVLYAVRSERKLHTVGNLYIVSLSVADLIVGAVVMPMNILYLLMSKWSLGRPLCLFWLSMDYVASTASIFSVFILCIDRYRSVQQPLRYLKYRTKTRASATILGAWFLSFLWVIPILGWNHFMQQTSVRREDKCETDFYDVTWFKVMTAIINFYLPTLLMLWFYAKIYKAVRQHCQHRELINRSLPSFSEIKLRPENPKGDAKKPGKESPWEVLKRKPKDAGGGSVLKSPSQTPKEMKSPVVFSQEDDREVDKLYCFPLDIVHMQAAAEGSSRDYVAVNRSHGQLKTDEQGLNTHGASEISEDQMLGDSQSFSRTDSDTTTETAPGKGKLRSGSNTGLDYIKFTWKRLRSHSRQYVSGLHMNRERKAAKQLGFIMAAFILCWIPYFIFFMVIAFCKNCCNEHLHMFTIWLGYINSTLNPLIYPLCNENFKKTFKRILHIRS

[7] = molecular target: Muscarinic acetylcholine receptor M3 (Homo sapiens) (UniProt P20309); experiment: Inhibition of muscarinic M3 receptor at 10 uM
Muscarinic acetylcholine receptor M3 (Homo sapiens), sequence (P20309 whole entry, looked up): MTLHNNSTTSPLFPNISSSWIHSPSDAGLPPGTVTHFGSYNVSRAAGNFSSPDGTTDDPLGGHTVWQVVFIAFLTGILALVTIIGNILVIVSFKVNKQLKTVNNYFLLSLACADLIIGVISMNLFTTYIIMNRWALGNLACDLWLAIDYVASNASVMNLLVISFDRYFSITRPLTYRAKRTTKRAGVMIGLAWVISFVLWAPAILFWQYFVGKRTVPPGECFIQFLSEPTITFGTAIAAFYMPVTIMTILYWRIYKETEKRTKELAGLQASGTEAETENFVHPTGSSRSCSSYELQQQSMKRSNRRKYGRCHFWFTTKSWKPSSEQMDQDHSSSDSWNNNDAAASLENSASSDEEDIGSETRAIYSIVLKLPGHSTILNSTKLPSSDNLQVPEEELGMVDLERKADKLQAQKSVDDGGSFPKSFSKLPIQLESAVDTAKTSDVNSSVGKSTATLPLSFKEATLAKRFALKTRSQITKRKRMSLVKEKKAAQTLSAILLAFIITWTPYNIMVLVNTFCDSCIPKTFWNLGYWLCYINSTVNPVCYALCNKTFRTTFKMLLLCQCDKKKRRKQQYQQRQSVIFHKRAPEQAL

[8] = molecular target: T2, Muscarinic acetylcholine receptor M1 (Homo sapiens) (UniProt P11229); experiment: Inhibition of muscarinic M1 receptor at 10 uM
T2 sequence (whole entry): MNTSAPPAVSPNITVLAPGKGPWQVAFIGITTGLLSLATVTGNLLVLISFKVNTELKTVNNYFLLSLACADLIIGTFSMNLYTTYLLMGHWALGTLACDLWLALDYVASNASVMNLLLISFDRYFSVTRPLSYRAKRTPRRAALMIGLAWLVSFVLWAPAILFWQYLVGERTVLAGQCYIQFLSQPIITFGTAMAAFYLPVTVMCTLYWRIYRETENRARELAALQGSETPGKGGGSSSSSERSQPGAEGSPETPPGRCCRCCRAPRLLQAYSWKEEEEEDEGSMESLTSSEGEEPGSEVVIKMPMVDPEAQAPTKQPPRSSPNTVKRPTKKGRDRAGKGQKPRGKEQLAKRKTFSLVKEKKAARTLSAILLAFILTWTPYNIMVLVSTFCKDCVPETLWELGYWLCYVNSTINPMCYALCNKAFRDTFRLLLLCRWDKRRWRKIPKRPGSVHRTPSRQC

[9] = AUC (0 to infinity) in rat at 10 mg/kg, po; assay type: ADME, organism-based; design: dose 10 mg/kg, route oral, time infinity; conditions: plasma
Cytochrome P450 1A2 = molecular target: T3, Cytochrome P450 1A2 (Homo sapiens, UniProt P05177); experiment: Inhibition of CYP1A2; assay type: ADME
T3 sequence (P05177 whole entry): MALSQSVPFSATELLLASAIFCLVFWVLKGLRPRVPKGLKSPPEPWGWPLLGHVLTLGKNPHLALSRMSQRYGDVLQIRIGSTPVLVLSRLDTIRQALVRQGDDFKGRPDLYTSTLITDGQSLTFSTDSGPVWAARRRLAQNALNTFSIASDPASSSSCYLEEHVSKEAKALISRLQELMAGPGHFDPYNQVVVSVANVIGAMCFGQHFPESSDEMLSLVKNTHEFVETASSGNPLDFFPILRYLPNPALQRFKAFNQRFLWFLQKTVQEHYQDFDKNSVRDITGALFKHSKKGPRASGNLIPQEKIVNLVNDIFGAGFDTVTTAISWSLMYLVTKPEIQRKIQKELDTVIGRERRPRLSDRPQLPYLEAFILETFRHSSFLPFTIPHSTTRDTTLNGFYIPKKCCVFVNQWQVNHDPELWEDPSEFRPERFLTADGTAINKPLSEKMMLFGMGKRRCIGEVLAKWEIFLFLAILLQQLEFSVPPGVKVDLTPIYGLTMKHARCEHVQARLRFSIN

[10] = Half life in rat at 10 mg/kg, iv; assay type: ADME, organism-based; design: dose 10 mg/kg, route intravenous; conditions: in vivo
Mus musculus [11] = experiment: Anxiolytic activity in mouse assessed as inhibition of marble buried at 30 mg/kg, ip by marble burying test; assay type: functional; conditions: route intraperitoneal
Cytochrome P450 3A4 = Cytochrome P450 3A4 (Homo sapiens, UniProt P08684); experiment: Inhibition of CYP3A4; assay type: ADME
Cytochrome P450 3A4, sequence (P08684 whole entry): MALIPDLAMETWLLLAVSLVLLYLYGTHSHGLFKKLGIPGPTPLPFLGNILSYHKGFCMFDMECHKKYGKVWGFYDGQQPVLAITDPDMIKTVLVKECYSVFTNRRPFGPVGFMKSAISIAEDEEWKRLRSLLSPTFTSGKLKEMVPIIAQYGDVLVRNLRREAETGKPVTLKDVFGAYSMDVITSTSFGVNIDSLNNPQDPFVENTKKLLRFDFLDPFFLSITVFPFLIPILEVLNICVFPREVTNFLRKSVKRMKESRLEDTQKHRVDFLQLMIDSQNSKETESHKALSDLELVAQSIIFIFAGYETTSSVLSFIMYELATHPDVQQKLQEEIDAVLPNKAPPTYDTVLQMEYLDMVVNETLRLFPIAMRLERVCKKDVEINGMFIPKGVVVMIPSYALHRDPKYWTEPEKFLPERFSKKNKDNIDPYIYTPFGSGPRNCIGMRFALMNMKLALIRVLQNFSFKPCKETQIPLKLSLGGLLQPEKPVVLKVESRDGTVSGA

[12] = molecular target: Sodium-dependent serotonin transporter (Rattus norvegicus) (UniProt P31652); experiment: Displacement of [3H]paroxetine from SERT in rat cerebral cortex at 100 nM
Sodium-dependent serotonin transporter (Rattus norvegicus), sequence (P31652 whole entry): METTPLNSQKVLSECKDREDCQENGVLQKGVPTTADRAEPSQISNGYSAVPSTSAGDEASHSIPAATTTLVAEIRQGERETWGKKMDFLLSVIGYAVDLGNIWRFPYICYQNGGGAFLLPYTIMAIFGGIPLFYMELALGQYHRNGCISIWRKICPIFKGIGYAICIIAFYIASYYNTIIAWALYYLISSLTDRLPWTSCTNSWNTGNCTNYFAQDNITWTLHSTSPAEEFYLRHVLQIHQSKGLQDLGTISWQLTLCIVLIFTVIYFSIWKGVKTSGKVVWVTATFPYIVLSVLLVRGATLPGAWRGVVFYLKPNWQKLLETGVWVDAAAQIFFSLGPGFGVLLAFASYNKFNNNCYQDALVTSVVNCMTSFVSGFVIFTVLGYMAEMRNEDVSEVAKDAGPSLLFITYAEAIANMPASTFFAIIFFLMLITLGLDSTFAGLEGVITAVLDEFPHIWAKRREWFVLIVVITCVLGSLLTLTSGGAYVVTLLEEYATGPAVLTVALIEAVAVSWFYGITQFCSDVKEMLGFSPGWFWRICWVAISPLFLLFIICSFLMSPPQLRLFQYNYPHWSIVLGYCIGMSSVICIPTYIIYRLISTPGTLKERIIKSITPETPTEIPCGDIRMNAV

[13] = molecular target: T4, Sodium-dependent dopamine transporter (Homo sapiens, UniProt Q01959); experiment: Inhibition of dopamine reuptake at human dopamine transporter expressed in CHO cells; assay type: cell-based
T4 sequence (Q01959 whole entry): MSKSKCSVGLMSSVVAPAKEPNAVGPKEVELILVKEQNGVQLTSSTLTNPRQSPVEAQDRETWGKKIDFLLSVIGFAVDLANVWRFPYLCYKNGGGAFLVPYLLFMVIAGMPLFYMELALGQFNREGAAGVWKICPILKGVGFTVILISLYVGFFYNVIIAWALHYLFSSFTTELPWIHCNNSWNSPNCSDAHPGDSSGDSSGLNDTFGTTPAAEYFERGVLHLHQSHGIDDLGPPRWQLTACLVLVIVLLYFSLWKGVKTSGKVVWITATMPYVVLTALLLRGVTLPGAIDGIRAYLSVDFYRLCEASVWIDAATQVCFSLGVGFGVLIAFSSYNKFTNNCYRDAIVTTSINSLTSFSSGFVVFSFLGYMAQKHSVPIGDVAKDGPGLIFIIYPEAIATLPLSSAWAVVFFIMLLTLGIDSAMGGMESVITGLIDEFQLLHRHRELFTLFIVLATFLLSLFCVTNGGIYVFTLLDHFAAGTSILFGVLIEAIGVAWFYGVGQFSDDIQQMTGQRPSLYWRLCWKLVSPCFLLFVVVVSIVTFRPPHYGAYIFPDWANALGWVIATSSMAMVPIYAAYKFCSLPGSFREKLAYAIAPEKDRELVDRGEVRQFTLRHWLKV
How it was run: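 CHO-K1 cells stably expressing human DAT, assayed for [3H]DA uptake in duplicate. Nomifensine served as standard. IC50 determined.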

[14] = Clearance in rat at 10 mg/kg, iv; assay type: ADME, organism-based; design: dose 10 mg/kg, route intravenous; conditions: in vivo
[15] = AUC (0 to infinity) in rat at 10 mg/kg, iv; assay type: ADME, organism-based; design: time infinity, dose 10 mg/kg, route intravenous; conditions: plasma
Mus musculus [16] = experiment: Potentiation of […]-induced serotonin syndrome like behavior in po dosed mouse; assay type: functional; conditions: read-out: MED
How it was run: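 Mice, oral dosing. For serotonin potentiation, 5-hydroxytryptophan (5-HTP, serotonin precursor) is given to induce serotonin syndrome-like head twitch/stereotypy counts. Response is expressed as % potentiation relative to control group (0%). Minimal effective dose is the lowest dose reaching p <0.05. Doses are in mg/kg.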

[17] = molecular target: T5, 5-hydroxytryptamine receptor 2C (Homo sapiens) (UniProt P28335); experiment: Inhibition of 5HT2C receptor at 10 uM
T5 sequence (whole entry): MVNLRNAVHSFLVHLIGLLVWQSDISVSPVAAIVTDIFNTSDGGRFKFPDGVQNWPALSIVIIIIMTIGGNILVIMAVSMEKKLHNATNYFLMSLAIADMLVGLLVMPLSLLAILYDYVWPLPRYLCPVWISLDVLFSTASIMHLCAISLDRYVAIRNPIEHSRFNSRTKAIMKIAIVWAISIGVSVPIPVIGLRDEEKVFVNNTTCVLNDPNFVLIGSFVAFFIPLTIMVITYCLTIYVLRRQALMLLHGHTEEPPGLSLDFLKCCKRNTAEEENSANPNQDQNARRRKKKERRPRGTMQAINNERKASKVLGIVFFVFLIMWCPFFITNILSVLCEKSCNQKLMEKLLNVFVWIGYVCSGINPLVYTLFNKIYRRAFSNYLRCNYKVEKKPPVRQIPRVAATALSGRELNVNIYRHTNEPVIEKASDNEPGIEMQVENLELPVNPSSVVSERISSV

[18] = Tmax in rat at 10 mg/kg, po; assay type: ADME, organism-based; design: dose 10 mg/kg, route oral; conditions: in vivo
Mus musculus [19] = experiment: Analgesic activity in mouse assessed as reduction of acetic acid-induced writhing at 30 mg/kg
[20] = AUC in rat at 10 mg/kg, iv; assay type: ADME, organism-based; design: dose 10 mg/kg, route intravenous; conditions: plasma
[21] = molecular target: T4, Sodium-dependent dopamine transporter; experiment: Inhibition of dopamine reuptake at human dopamine transporter expressed in CHO cells at 100 nM
[22] = molecular target: Sodium-dependent noradrenaline transporter (Homo sapiens, UniProt P23975); experiment: Inhibition of norepinephrine reuptake at human NET expressed in MDCK cells at 100 nM
Sodium-dependent noradrenaline transporter, sequence (P23975 whole entry): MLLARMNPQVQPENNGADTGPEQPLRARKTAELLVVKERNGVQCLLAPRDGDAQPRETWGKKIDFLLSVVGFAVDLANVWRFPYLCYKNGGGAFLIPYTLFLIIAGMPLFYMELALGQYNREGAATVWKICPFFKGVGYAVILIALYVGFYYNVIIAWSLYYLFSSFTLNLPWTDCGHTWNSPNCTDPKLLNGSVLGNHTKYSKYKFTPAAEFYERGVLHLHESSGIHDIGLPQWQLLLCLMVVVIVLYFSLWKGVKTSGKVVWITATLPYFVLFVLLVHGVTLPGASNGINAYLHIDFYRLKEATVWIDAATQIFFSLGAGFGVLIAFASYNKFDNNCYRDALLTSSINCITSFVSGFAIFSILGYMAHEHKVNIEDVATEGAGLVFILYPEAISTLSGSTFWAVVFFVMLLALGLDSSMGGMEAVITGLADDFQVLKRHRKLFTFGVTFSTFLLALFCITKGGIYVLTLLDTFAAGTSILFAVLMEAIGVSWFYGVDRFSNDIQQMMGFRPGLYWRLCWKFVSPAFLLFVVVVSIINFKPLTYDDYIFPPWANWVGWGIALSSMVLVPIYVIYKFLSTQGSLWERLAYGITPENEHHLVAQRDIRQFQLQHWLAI

bioavailability [1]: 43.2%
IC50 (Cytochrome P450 2C19): > 10 µM
IC50 [4]: 0.143 µM
IC50 (Cytochrome P450 2C9): > 10 µM
inhibition [5]: 43%
inhibition [6]: < 20%
inhibition [7]: < 20%
inhibition [8]: < 20%
AUC(0-inf) [9]: 1790 ng·h/mL
IC50 (Cytochrome P450 1A2): > 10 µM
half-life [10]: 3.12 h
IC50 (Cytochrome P450 3A4): > 10 µM
inhibition [12]: 61.2%
IC50 [13]: 0.058 µM
clearance [14]: 42 mL/min/kg
AUC(0-inf) [15]: 4150 ng·h/mL
inhibition [17]: 66%
Tmax [18]: 0.75 h
AUC [20]: 3830 ng·h/mL
inhibition [21]: 62%
inhibition [22]: 84%
SMILES: CNCC[C@@H](c1ccc(Cl)c(Cl)c1)n1nnc(C)n1
Activity (Mus musculus [2]): 142%
Activity (Mus musculus [3]): 92%
inhibition in vivo at 30 mg/kg (Mus musculus [11]): 94.4%
minimal effective dose (Mus musculus [16]): 30 mg/kg
inhibition in vivo at 30 mg/kg (Mus musculus [19]): 94.4%
